{"source": "ChEMBL document CHEMBL1125130", "about": "“4-Alkyl-1,4-dihydropyridines derivatives as specific PAF-acether antagonists” (J Med Chem, 1990)", "key": {"Rattus norvegicus [1]": {"test_system": "Rattus norvegicus", "test": "Tested in vivo for ability to inhibit PAF-induced hypotension in rats by measuring the drop in mean arterial blood pressure(mmHg) after 20 minutes activity", "assay_type": "functional", "method_in_brief": "(§1)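 Male Sprague-Dawley rats (225 ± 2 g) under sodium pentobarbital (50 mg/kg ip). PAF 0.66 µg/kg injected; compounds 5 mg/kg iv given 3 min later at maximal blood pressure fall. Blood pressure changes recorded for 30 min after PAF, compared with vehicle controls (five rats per group).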"}, "Rattus norvegicus [2]": {"test_system": "Rattus norvegicus", "test": "Tested in vivo for ability to inhibit PAF-induced hypotension in rats by measuring the drop in mean arterial blood pressure(mmHg) after 3 minutes activity", "assay_type": "functional", "method_in_brief": "as §1"}}, "data": [{"smiles": "CC1=NC(C)=C(C(=O)OCCSc2ccccc2)C(C)/C1=C(\\O)OC(C)C", "note": "(configuration not stated)", "values": [{"measurement": "MABP", "setting": "Rattus norvegicus [1]", "result": 27, "unit": "mmHg"}, {"measurement": "MABP", "setting": "Rattus norvegicus [2]", "result": 78, "unit": "mmHg"}]}, {"smiles": "CC1=NC(C)=C(C(=O)OCCSc2ccccc2)C(C)/C1=C(\\O)OCC1CCCO1", "note": "(configuration not stated)", "values": [{"measurement": "MABP", "setting": "Rattus norvegicus [1]", "result": 21, "unit": "mmHg"}, {"measurement": "MABP", "setting": "Rattus norvegicus [2]", "result": 63, "unit": "mmHg"}]}, {"smiles": "CCCC1C(C(=O)OCCSC)=C(C)N=C(C)/C1=C(/O)OCC", "note": "(configuration not stated)", "values": [{"measurement": "MABP", "setting": "Rattus norvegicus [1]", "result": 60, "unit": "mmHg"}, {"measurement": "MABP", "setting": "Rattus norvegicus [2]", "result": 101, "unit": "mmHg"}]}, {"smiles": "CCO/C(O)=C1\\C(C)=NC(C)=C(C(=O)OCCSC)C1C", "note": "(configuration not stated)", "values": [{"measurement": "MABP", "setting": "Rattus norvegicus [1]", "result": 29, "unit": "mmHg"}, {"measurement": "MABP", "setting": "Rattus norvegicus [2]", "result": 88, "unit": "mmHg"}]}, {"smiles": "CO/C(O)=C1\\C(C)=NC(C)=C(C(=O)OCCSc2ccccc2)C1C", "note": "(configuration not stated)", "values": [{"measurement": "MABP", "setting": "Rattus norvegicus [1]", "result": 14, "unit": "mmHg"}, {"measurement": "MABP", "setting": "Rattus norvegicus [2]", "result": 30, "unit": "mmHg"}]}, {"smiles": "CCO/C(O)=C1\\C(C)=NC(C)=C(C(=O)OCCSC)C1CC", "note": "(configuration not stated)", "values": [{"measurement": "MABP", "setting": "Rattus norvegicus [1]", "result": 36, "unit": "mmHg"}, {"measurement": "MABP", "setting": "Rattus norvegicus [2]", "result": 77, "unit": "mmHg"}]}, {"smiles": "CCO/C(O)=C1/C(C)=NC(C)=C(C(=O)OCCSc2ccccc2)C1C", "note": "(configuration not stated)", "values": [{"measurement": "MABP", "setting": "Rattus norvegicus [1]", "result": 23, "unit": "mmHg"}, {"measurement": "MABP", "setting": "Rattus norvegicus [2]", "result": 52, "unit": "mmHg"}]}, {"smiles": "CCO/C(O)=C1\\C(C)=NC(C)=C(C(=O)OCCSCC)C1C", "note": "(configuration not stated)", "values": [{"measurement": "MABP", "setting": "Rattus norvegicus [1]", "result": 18, "unit": "mmHg"}, {"measurement": "MABP", "setting": "Rattus norvegicus [2]", "result": 64, "unit": "mmHg"}]}, {"smiles": "CCCC1C(C(=O)OCCSCC)=C(C)N=C(C)/C1=C(/O)OCC", "note": "(configuration not stated)", "values": [{"measurement": "MABP", "setting": "Rattus norvegicus [1]", "result": 71, "unit": "mmHg"}, {"measurement": "MABP", "setting": "Rattus norvegicus [2]", "result": 106, "unit": "mmHg"}]}, {"smiles": "CO/C(O)=C1\\C(C)=NC(C)=C(C(=O)OCCSC)C1C", "note": "(configuration not stated)", "values": [{"measurement": "MABP", "setting": "Rattus norvegicus [1]", "result": 5, "unit": "mmHg"}, {"measurement": "MABP", "setting": "Rattus norvegicus [2]", "result": 51, "unit": "mmHg"}]}, {"smiles": "CCSCCO/C(O)=C1\\C(C)=NC(C)=C(C(=O)OC)C1C", "note": "(configuration not stated)", "values": [{"measurement": "MABP", "setting": "Rattus norvegicus [1]", "result": 32, "unit": "mmHg"}, {"measurement": "MABP", "setting": "Rattus norvegicus [2]", "result": 68, "unit": "mmHg"}]}]}
